Assay results published in ChEMBL document CHEMBL1157439, “Novel benzimidazole derivatives as selective CB2 agonists” (Bioorg Med Chem Lett, 2008).
pEC50, pKi: −log10 of the molar value.

Experiments:
Cannabinoid receptor 2 [1] = target: T1, Cannabinoid receptor 2 (Homo sapiens, UniProt P34972); experiment: Displacement of [3H]CP-55940 from human CB2 receptor
Cannabinoid receptor 1 = Cannabinoid receptor 1 (Homo sapiens, UniProt P21554); experiment: Displacement of [3H]CP-55940 from human CB1 receptor
Chain of Cannabinoid receptor 1 (P21554 whole entry): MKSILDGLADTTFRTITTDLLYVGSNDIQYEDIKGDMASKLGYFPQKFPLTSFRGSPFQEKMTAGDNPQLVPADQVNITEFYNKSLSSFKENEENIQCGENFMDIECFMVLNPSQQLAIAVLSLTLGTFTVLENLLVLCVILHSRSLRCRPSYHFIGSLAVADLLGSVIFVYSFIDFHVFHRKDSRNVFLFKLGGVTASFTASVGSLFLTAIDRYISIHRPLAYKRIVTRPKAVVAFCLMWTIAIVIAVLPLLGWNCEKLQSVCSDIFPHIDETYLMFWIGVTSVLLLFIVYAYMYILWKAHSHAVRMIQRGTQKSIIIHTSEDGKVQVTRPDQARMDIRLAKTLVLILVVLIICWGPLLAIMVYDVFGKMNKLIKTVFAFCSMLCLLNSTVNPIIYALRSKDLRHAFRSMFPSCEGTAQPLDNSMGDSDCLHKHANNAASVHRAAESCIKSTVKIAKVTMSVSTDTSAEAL

Cannabinoid receptor 2 [2] = target: T1, Cannabinoid receptor 2; experiment: Agonist activity at cloned human CB2 receptor in Sf9 cells assessed as stimulation of [35S]GTPgammaS binding assay; format: functional
Outline: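 Sf9 membranes carrying cloned human CB2, in 50 mM Hepes, 20 mM NaOH, 100 mM NaCl, 1 mM EDTA, 5 mM MgCl2, 0.1% BSA plus GDP, pH 7.4. 10-point dose–response with [35S]GTPγS (~130,000 dpm/well), 1 h, room temperature. Filtered and washed (Tris/MgCl2/NaCl pH 7.4, 4 °C), then scintillation counted.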

Cannabinoid receptor 2 [3] = target: T1, Cannabinoid receptor 2; experiment: Agonist activity at cloned human CB2 receptor in Sf9 cells assessed by [35S]GTPgammaS binding assay relative to delta9-THC; format: functional

T1 sequence (P34972 whole entry): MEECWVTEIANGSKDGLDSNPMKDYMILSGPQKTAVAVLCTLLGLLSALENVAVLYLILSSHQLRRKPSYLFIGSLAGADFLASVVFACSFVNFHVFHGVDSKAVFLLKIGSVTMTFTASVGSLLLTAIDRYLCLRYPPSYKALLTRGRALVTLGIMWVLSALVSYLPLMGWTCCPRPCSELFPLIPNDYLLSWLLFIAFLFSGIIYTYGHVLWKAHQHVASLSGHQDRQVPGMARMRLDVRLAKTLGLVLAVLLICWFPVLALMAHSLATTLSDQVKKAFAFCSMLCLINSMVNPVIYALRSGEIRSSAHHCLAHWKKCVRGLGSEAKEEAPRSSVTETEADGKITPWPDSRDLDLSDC

Structure (SMILES)	pKi (Cannabinoid receptor 2 [1])	pKi (Cannabinoid receptor 1)	pEC50 (Cannabinoid receptor 2 [2])	Emax (Cannabinoid receptor 2 [3]) [%]
CCOc1ccc(Cc2nc3cc(N(C)C(=O)c4cccs4)ccc3n2CC2CC2)cc1	8.30	5.61	8.59	51
CCN(CC)C(=O)c1ccc2c(c1)nc(Cc1ccc(Oc3ccccc3)cc1)n2CCC(C)C	8.31	5.62	8.49	66
CCOc1ccc(Cc2nc3cc(C(=O)N4CCCCC4)ccc3n2CC2CC2)cc1	8.16	< 5.30	8.52	45
CCOc1ccc(Cc2nc3cc(C(=O)N(CC)CC)ccc3n2Cc2ccncc2)cc1	7.80	< 5.30	8.30	78
CCCN(C)C(=O)c1ccc2c(c1)nc(Cc1ccc(OCC)cc1)n2CC1CC1	8.12	< 5.30	8.49	54
CCN(CC)C(=O)c1ccc2c(c1)nc(Cc1ccc(OCC3CC3)cc1)n2CCC(C)C	7.28	5.38	7.37	75
CCOc1ccc(Cc2nc3cc(C(=O)N(CC)CC)ccc3n2CC2CC2)cn1	–	< 5.30	–	–
CCN(CC)C(=O)c1ccc2c(c1)nc(Cc1ccc(OCC(F)(F)F)cc1)n2CCC(C)C	7.24	< 5.30	7.19	68
CCCN(CCC)C(=O)c1ccc2c(c1)nc(Cc1ccc(OCC)cc1)n2CC1CC1	8.55	5.58	8.70	67
CCOc1ccc(Cc2nc3cc(C(=O)N(CC)CC)ccc3n2CC2CCCCC2)cc1	8.43	6.96	9.28	79
CCOc1ccc(Cc2nc3cc(NC)ccc3n2CC2CC2)cc1	5.36	< 5.30	–	–
CCOc1ccc(Cc2nc3cc(C(=O)N(CC)CC)ccc3n2C[C@H]2CCCO2)cc1	7.64	< 5.30	8.08	62
CCN(CC)C(=O)c1ccc2c(c1)nc(Cc1ccc(OC3CCC3)cc1)n2CCC(C)C	7.36	< 5.30	7.62	73
CCN(CC)C(=O)c1ccc2c(c1)nc(Cc1ccc(OC(C)C)cc1)n2CCC(C)C	8.35	5.33	8.62	79
CCOc1ccc(Cc2nc3cc(N(C)C(=O)CC(C)C)ccc3n2CC2CC2)cc1	8.40	< 5.30	8.57	54
CCOc1ccc(Cc2nc3cc(C(=O)N(CC)CC)ccc3n2CC2CCOCC2)cc1	8.41	5.92	9.00	89
CCOc1ccc(Cc2nc3cc(C(=O)N(C)C4CCCCC4)ccc3n2CC2CC2)cc1	7.96	< 5.30	8.38	60
CCOc1ccc(Cc2nc3cc(C(=O)N(CC)CC)ccc3n2Cc2ccccn2)cc1	7.41	< 5.30	7.60	77
CCOc1ccc(Cc2nc3cc(C(=O)N(CC)CC)ccc3n2CC2CC2)cc1	8.39	< 5.30	8.68	68
CCN(CC)C(=O)c1ccc2c(c1)nc(Cc1ccc(OC3CCCCC3)cc1)n2CCC(C)C	6.28	< 5.30	–	–
CCOc1ccc(Cc2nc3cc(N(C)C(=O)N(C)C)ccc3n2CC2CC2)cc1	7.39	< 5.30	7.44	55
CCOc1ccc(Cc2nc3cc(C(=O)N(CC)CC)ccc3n2Cc2ccco2)cc1	7.96	< 5.30	8.48	78
CCOc1ccc(Cc2nc3cc(C(N)=O)ccc3n2CC2CC2)cc1	< 5.30	< 5.30	–	–
CCN(CC)C(=O)c1ccc2c(c1)nc(Cc1ccc(OC(F)(F)F)cc1)n2CCC(C)C	7.60	< 5.30	7.96	29

Structure (SMILES)	pKi (Cannabinoid receptor 2 [1])	pKi (Cannabinoid receptor 1)	pEC50 (Cannabinoid receptor 2 [2])	Emax (Cannabinoid receptor 2 [3]) [%]
CCOc1ccc(Cc2nc3cc(N(C)C(=O)NC(C)C)ccc3n2CC2CC2)cc1	8.24	< 5.30	8.19	51
CCOc1ccc(Cc2nc3cc(N(C)C(=O)N(CC)CC)ccc3n2CC2CC2)cc1	8.23	< 5.30	8.70	48
CCOc1ccc(Cc2nc3cc(N(C)C(C)=O)ccc3n2CC2CC2)cc1	5.87	< 5.30	–	–
CCOc1ccc(Cc2nc3cc(C(=O)N(CC)CC)ccc3n2Cc2ccccc2)cc1	7.92	5.32	8.96	88
CCOc1ccc(Cc2nc3cc(C(=O)N(CC)CC)ccc3n2CC23CC4CC(CC(C4)C2)C3)cc1	8.55	6.39	8.89	81
CCN(CC)C(=O)c1ccc2c(c1)nc(Cc1ccc(OC3CCCC3)cc1)n2CCC(C)C	7.37	< 5.30	7.74	83
CCOc1ccc(Cc2nc3cc(C(=O)N(CC)CC)ccc3n2Cc2cc[n+]([O-])cc2)cc1	6.23	< 5.30	–	–
CCOc1ccc(Cc2nc3cc(C(=O)N(CC)CC)ccc3n2CC2CC2)nc1	7.57	< 5.30	7.66	63
CCOc1ccc(Cc2nc3cc(C(=O)N(CC)CC)ccc3n2CC2CCC2)cc1	8.80	5.51	8.89	64
CCOc1ccc(C(O)c2nc3cc(C(=O)N(CC)CC)ccc3n2CCC(C)C)cc1 (configuration not stated)	7.24	< 5.30	–	70
CCOc1ccc(Cc2nc3cc(NC(C)=O)ccc3n2CC2CC2)cc1	< 5.30	< 5.30	–	–
CCOc1ccc(Cc2nc3cc(C(=O)N4CCCC4)ccc3n2CC2CC2)cc1	7.85	< 5.30	8.21	51
CCN(CC)C(=O)c1ccc2c(c1)nc(Cc1ccc(OC)cc1)n2CCC(C)C	7.77	< 5.30	8.14	43
CCOc1ccc(Cc2nc3cc(N(C)C(=O)N4CCCCC4)ccc3n2CC2CC2)cc1	8.40	5.46	8.48	60
CCOc1ccc(Cc2nc3cc(C(=O)N(CC(F)(F)F)CC(F)(F)F)ccc3n2CC2CC2)cc1	–	5.34	8.70	51
Cc1c(C(=O)c2cccc3ccccc23)c2cccc3c2n1[C@H](CN1CCOCC1)CO3	–	–	–	64
CCN(CC)C(=O)c1ccc2c(c1)nc(Cc1ccc(O)cc1)n2CCC(C)C	6.10	< 5.30	–	–
CCOc1ccc(Cc2nc3cc(C(=O)N(CC)CC)ccc3n2CCC(C)C)cc1	–	< 5.30	–	63
CCOc1ccc(Cc2nc3cc(C(=O)N(CC)CC)ccc3n2CC2CCCC2)cc1	9.00	6.31	9.15	79
CCNC(=O)c1ccc2c(c1)nc(Cc1ccc(OCC)cc1)n2CC1CC1	7.20	< 5.30	7.28	53
CCOc1ccc(Cc2nc3cc(C(=O)N(CC)CC)ccc3n2CC2CCNCC2)cc1	5.53	< 5.30	–	–
CCOc1ccc(C(=O)c2nc3cc(C(=O)N(CC)CC)ccc3n2CCC(C)C)cc1	7.46	< 5.30	7.60	55
CCOc1ccc(Cc2nc3cc(C(=O)N(CC)CC)ccc3n2C[C@@H]2CCCO2)cc1	7.82	< 5.30	8.32	76
